Screening results from PubChem BioAssay.
WT yeast gro inh = growth inhibition of WT yeast, mitochondrial fusion screen | mitochondrial fusion phenotypic screen, WT strain | 2.1% of 190,000 active | inhibition, % at 10 µM; in the data active = inhibition above about 58%; tested in S. cerevisiae
14-3-3 Bad PPI = disrupts binding of bovine 14-3-3 zeta to phospho-Bad peptide. TR-FRET 14-3-3zeta/Dy647-pBad peptide displacement, 1 h. inhibition, % at 21.7 µM. 0.71% of 220,000 active;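 active = inhibition above about 70%, limit read from the data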
Target sequence (P63103 whole entry, looked up): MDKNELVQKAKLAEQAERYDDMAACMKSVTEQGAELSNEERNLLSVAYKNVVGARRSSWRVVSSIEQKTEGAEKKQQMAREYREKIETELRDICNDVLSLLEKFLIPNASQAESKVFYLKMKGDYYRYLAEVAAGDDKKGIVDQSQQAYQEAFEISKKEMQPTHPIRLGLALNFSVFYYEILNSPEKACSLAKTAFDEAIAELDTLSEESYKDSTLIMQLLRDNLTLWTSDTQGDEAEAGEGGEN
EBV gp42 block = EBV gp42 inhibition | Q1HVG2 | Fluorescence polarization binding assay, mP read-out | inhibition, % (tested at 21.74 µM) | 0.42% of 220,000 active; in the data active = inhibition above about 50%
eIF4E 4G PPI = eIF4E/eIF4G interaction inhibition in translation initiation. inhibition, % at 21.7 µM. P63073+Q04637. TR-FRET eIF4E-eIF4GI(517-606) binding, 2 h. AID 782. 0.37% of 220,000 active
NCF1 inh = p47phox (human) inhibition; P14598; p47phox/p22phox peptide binding, fluorescence polarization, 2 h; inhibition, % at 24.7 µM; 0.53% of 220,000 active
Target sequence (P14598 whole entry, looked up): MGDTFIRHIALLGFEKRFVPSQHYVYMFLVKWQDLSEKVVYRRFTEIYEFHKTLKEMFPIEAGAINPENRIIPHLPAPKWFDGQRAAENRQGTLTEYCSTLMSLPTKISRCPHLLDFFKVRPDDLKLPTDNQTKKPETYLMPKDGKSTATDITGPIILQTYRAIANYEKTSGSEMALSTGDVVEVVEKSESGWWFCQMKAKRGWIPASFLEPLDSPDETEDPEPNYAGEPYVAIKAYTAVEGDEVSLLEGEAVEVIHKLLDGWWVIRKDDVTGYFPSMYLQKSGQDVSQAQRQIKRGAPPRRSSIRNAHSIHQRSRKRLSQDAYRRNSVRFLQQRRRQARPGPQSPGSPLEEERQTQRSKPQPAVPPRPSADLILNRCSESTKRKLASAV
RBBP9 inhibitor = human RBBP9 hydrolase inhibition | O75884 | recombinant RBBP9, FP-Rh probe fluorescence polarization | inhibition, % at 7.94 µM | 0.2% of 220,000 active | AID 1515;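 active = inhibition above the campaign mean of all tested compounds plus 3 SD, cut at about 14% in these data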
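Test system – recombinant human RBBP9 · Input – RBBP9 2.5 µM in dispensing solution, pre-mixing · Medium – Tris buffer pH 8.0, NaCl, Pluronic · Schedule – preincubation 30 min plus labeling 45 min at 25 °C · Measured by – fluorescence polarization · Measure – % inhibition · Controls – DMSO and no-protein wells · Replicates – one well per compound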
A number is an active result; i = inactive; nt = no result shown; [ ] = remark or other dose. A selection: hits, their analogues and other compounds. The true share with any hit is near 3.7%.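 Rule for the calls, unless noted: active = inhibition above about 30% (limit read from the data); inactive = the rest.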

SMILES	WT yeast gro inh	14-3-3 Bad PPI	EBV gp42 block	eIF4E 4G PPI	NCF1 inh	RBBP9 inhibitor
CCO[C@H]1OC(C(=O)Nc2ccccc2)=C[C@@H](c2ccc(Br)cc2)[C@@H]1CCCO	65	i	i	i	i	i
O=C(CSc1ccc(Cl)cc1)NNC(=O)c1cccnc1	i	i	i	i	i	i
COc1cc(C)c(NC(=S)Nc2ccc(Cl)c(Cl)c2)cc1OC	79.5	i	i	i	i	i
Nc1ccc(-n2nnnc2-c2ccco2)cc1	i	i	i	i	59.1	i
CCN1CCN(CCOCCOc2ccccc2-c2ccccc2)CC1	i	70.8	i	i	i	i
Nc1ccc2c(c1)C/C(=C/c1ccco1)C2=O	i	i	98	i	i	i
Oc1ccccc1C1Nc2cccc3cccc(c23)N1	i	i	i	i	i	i
CCc1ccc(OC2=NS(=O)(=O)c3ccccc32)cc1	i	i	i	i	i	i
CS(=O)(=O)N1N=C(c2cccs2)CC1c1ccccc1O (stereo not drawn)	i	i	i	i	i	i
Cc1ccc(NC(=O)/C(C#N)=C(\N)C(Cl)(Cl)Cl)nc1	i	i	137	i	i	i
N=c1c(C(=O)NCc2ccco2)cc2c(=O)n3ccccc3nc2n1Cc1ccccc1	i	i	i	i	i	i
NNC(=O)c1ccc(CN2CCCCC2)o1	i	i	i	i	i	i
CCOC(=O)c1c(C)oc2c1c(CN1CCN(CCO)CC1)c(O)c1ccccc12	59	i	i	i	38	i
CCOC(=O)N/N=C1\CCS(=O)(=O)c2ccc(Cl)cc21	nt	i	i	i	i	i
COc1ccc(C(N)CCc2ccc(C)o2)cc1 (stereo not drawn)	i	87.9[fluorescence artefact?]	i	i	i	i
COc1cc(C(=O)NC2CCCNC2)cc(OC)c1OC (stereo not drawn)	i	i	i	i	i	i
Cc1ccc2nc(C)cc(Nc3ccc([N+](=O)[O-])cc3)c2c1	i	77	i	i	i	i
CCC(C)Nc1nc(-c2ccc3c(c2)NC(=O)CO3)cs1 (stereo not drawn)	i	81	i	i	i	i
CN=c1scc(C)n1/N=C/c1ccc(O)c(O)c1O	i	i	i	i	i	i
CCCC(C)NC(=O)COc1ccc(S(=O)(=O)N2CCCC2)cc1 (stereo not drawn)	i	i	i	i	i	i
CCOc1ccc(NC(=O)CN2C(=O)/C(=C3\SC(=S)N(C4CCS(=O)(=O)C4)C3=O)c3ccccc32)cc1 (stereo not drawn)	nt	i	i	i	63.0	i
COc1ccc(CCCc2nnc(SCc3nc4ccccc4c(=O)[nH]3)n2C)c(C)c1	nt	i	i	i	i	i
COc1ccc(N2C(=O)CS/C2=N\C(=S)Nc2ccccc2)cc1	nt	i	i	i	i	i
O=C(CN1CC[n+]2c(-c3cccs3)csc21)c1ccc(-c2ccccc2)cc1	69	i	i	i	i	i
CCOc1cccc(C2C(C(=O)c3ccc(C)o3)=C(O)C(=O)N2c2nccs2)c1 (stereo not drawn)	i	i	172	i	i	i
SMILES	WT yeast gro inh	14-3-3 Bad PPI	EBV gp42 block	eIF4E 4G PPI	NCF1 inh	RBBP9 inhibitor
CC1Oc2ccccc2C=C1/C=N/NC(=O)c1ccccc1 (stereo not drawn)	i	i	i	i	i	i
CCCCSc1nnc(CCC)n1N	i	i	i	i	i	i
O=C(NNC(=O)c1sccc1-n1cccc1)c1ccccc1	i	i	i	i	i	i
COc1ccc(-c2nnc3n2-c2ccccc2SC3)cc1OC	i	78.1	i	i	i	i
O=C(N/N=C1/CC2C=CCC12)c1ccco1 (stereo not drawn)	i	i	i	i	i	i
Cc1cc(C)nc(Nc2ncc(O)n2-c2ccccc2)n1	64	i	i	i	i	i
Cc1cccc(Nc2nc(N)c([N+](=O)[O-])c(N3CC(C)CC(C)C3)n2)c1 (stereo not drawn)	96	i	i	i	i	i
CCN(CC)S(=O)(=O)c1ccc(C(=O)/C=C/c2ccc(-c3ccc([N+](=O)[O-])cc3)o2)cc1	nt	i	86	i	i	i
Cc1ccc(C(NC(=O)N2CCOCC2)C(Cl)Cl)cc1F (stereo not drawn)	i	i	i	i	i	i
Cc1ccc(Nc2ncnc3c2oc2ccccc23)cc1	i	71.6	i	i	i	i
COC(=O)c1[nH]c2ccccc2c1NC(=O)c1c(F)cccc1F	nt	i	i	i	i	i
N#CCCN(C(=O)COC(=O)C1CCN(S(=O)(=O)c2cccs2)CC1)c1ccccc1	i	i	i	i	nt	i
Cc1nc2c(C)cccc2cc1C(=O)N/N=C/c1ccc(N(C)C)cc1	i	i	i	i	i	i
COc1ccc(-c2csc3nc(-c4cccnc4)nc(Cl)c23)cc1OC	63.0	i	i	i	i	i
Cc1cc(C)nc(-n2nc(C)cc2NC(=O)c2ccc(S(=O)(=O)N3CCOCC3)cc2)n1	nt	i	i	i	i	i
O=C(O)c1cc(-c2c[nH]c3ccccc23)nc2ccc3ccccc3c12	i	i	i	i	i	i
CC(Oc1ccccc1Cl)C(=O)N1CCOCC1 (stereo not drawn)	i	i	i	i	i	i
CCCCCCCCOC(=O)CCn1[nH]c(=O)c2ccccc2c1=O	80	i	i	i	i	i
Cc1cccc(-n2c(O)cnc2Nc2nc(C)cc(C)n2)c1	i	i	i	i	40	i
CC(C)(C)c1ccc(NNC(=O)C2CCC2)cc1	nt	i	i	i	i	i
Cc1ccccc1OCC(=O)NNC(=O)CCN1C(=O)c2ccccc2C1=O	i	i	i	i	i	i
Cc1ccc(/C(O)=C2\C(=O)C(=O)N(Cc3cccnc3)C2c2ccccc2[N+](=O)[O-])cc1 (stereo not drawn)	i	i	i	i	i	i
O=C1c2ccccc2C(=O)N1CCCCN(C(=O)c1cc([N+](=O)[O-])cc([N+](=O)[O-])c1)c1ccc(Cl)cc1	i	i	i	i	i	i
O=C(CCCl)N(Cc1nc2ccccc2c(=O)[nH]1)Cc1cccs1	i	i	i	i	i	i
CCC(C)c1ccc(NC(=S)Nc2ccc(OC)cc2C)cc1 (stereo not drawn)	74.5	i	i	i	i	i
SMILES	WT yeast gro inh	14-3-3 Bad PPI	EBV gp42 block	eIF4E 4G PPI	NCF1 inh	RBBP9 inhibitor
CNC(=S)N(CCc1ccc(S(N)(=O)=O)cc1)C1CC(=O)N(c2ccccc2F)C1=O (stereo not drawn)	i	79	i	i	i	i
O=C(NC1=C(Nc2ccc(F)cc2)C(=O)c2ccccc2C1=O)c1ccc(Cl)cc1	67.3	i	i	i	i	i
CC(C)C(O)(C#CCN1CCCC1)c1ccccc1 (stereo not drawn)	i	i	i	i	i	i
O=C(NCCN1CCOCC1)c1csc2c1CCCC2	i	i	i	i	70.6	i
O=C(N/N=C/c1ccc([N+](=O)[O-])o1)c1cc2c(ccc3ccccc32)o1	i	93	60	38	30	i
Cc1csc(N(C(=O)c2cccc(S(=O)(=O)N3CCCC3)c2)c2ccccc2)n1	i	i	i	i	i	i
